Reference: ChEMBL document CHEMBL3286372, “Design, synthesis and structure-activity relationship of novel semi-synthetic flavonoids as antiproliferative agents” (2014)

Experiments:
[1] = system: T47D; assay: Growth inhibition of human T47D cells after 48 hrs by coulter counting analysis; type: functional
Method in brief: (§1)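 Five-dose NCI-60 follow-up, 0.01–100 µM, made from DMSO stock in buffered saline (final DMSO <1%), in duplicate wells. Cells in RPMI 1640 with 10% FBS at 6×10^4 cells/ml, 37 °C, 5% CO2, 48 h. Cells diluted tenfold in saline, Coulter-counted and corrected for dilution. GI50, TGI and LC50 taken from log concentration–percent growth curves.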

[2] = system: NCI-H226; assay: Growth inhibition of human NCI-H226 cells after 48 hrs by coulter counting analysis; type: functional; settings: NCI-H226, 48 h; method in brief: as §1
[3] = system: TK-10; assay: Growth inhibition of human TK10 cells after 48 hrs by coulter counting analysis; type: functional; settings: TK-10, 48 h
Method in brief: (§2)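 NCI five-dose screen, 0.01-100 µM, from DMSO stocks diluted in buffer saline (final DMSO <1%). Cells grown in RPMI 1640 + 10% FBS, seeded at 6×10^4 cells/ml, in duplicate wells. Exposure 48 h at 37 °C, 5% CO2. Cells diluted 10-fold in saline and counted by Coulter counter. GI50 derived from log concentration–percent growth inhibition curves. Controls carried matching PBS/saline/DMSO.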

[4] = system: SK-MEL-28; assay: Growth inhibition of human SK-MEL-28 cells after 48 hrs by coulter counting analysis; type: functional; settings: SK-MEL-28, 48 h; method in brief: as §1
[5] = system: SK-MEL-2; assay: Growth inhibition of human SK-MEL-2 cells after 48 hrs by coulter counting analysis; type: functional; settings: SK-MEL-2, 48 h; method in brief: as §1
[6] = Growth inhibition of human BT549 cells after 48 hrs by coulter counting analysis; type: functional; settings: BT-549, 48 h
Method in brief: (§3)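 NCI five-dose screen at 0.01-100 µM, diluted from DMSO stocks in buffered saline (final DMSO <1%). Cells at 6×10^4 cells/ml in RPMI 1640 with 10% FBS, in duplicate wells, at 37 °C under 5% CO2 for 48 h. Cells diluted tenfold in saline and Coulter-counted. GI50, TGI and LC50 taken from log concentration-growth inhibition curves.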

[7] = system: MDA-MB-435; assay: Growth inhibition of human MDA-MB-435 cells after 48 hrs by coulter counting analysis; type: functional; settings: MDA-MB-435, 48 h; method in brief: as §3
[8] = system: SNB-75; assay: Growth inhibition of human SNB75 cells after 48 hrs by coulter counting analysis; type: functional; settings: SNB-75, 48 h; method in brief: as §1
[9] = system: SF-268; assay: Growth inhibition of human SF268 cells after 48 hrs by coulter counting analysis; type: functional; settings: SF-268, 48 h; method in brief: as §1
[10] = molecular target: Cyclin-dependent kinase 2/cyclin E1 (Homo sapiens) (UniProt P24864+P24941); assay: Inhibition of CDK2/Cyclin E1 (unknown origin) at 20 uM after 30 mins by scintillation counting analysis relative to control; type: protein-complex assay
Method in brief: (§4)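 Recombinant kinases, cloned, expressed and purified in-house. Radiometric ³³P-ATP assay with kinase at ~10-50 nM final and 1-5 µg peptide or protein substrate. Compound at 20 µM final, in duplicate. Reaction started by adding ATP, run 30 min at ambient temperature, then spotted on P81 phosphocellulose. Plates washed in 1% phosphoric acid and counted by scintillation. No-substrate blank subtracted. Result is mean % activity change versus DMSO control.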

[11] = Growth inhibition of human EKVX cells after 48 hrs by coulter counting analysis; type: functional; method in brief: as §3
[12] = system: Malme-3M; assay: Growth inhibition of human MALME-3M cells after 48 hrs by coulter counting analysis; type: functional; method in brief: as §3
[13] = system: A498; assay: Growth inhibition of human A498 cells after 48 hrs by coulter counting analysis; type: functional; settings: A498, 48 h; method in brief: as §3
[14] = system: NCI-H460; assay: Growth inhibition of human NCI-H460 cells after 48 hrs by coulter counting analysis; type: functional; settings: NCI-H460, 48 h; method in brief: as §1
[15] = Growth inhibition of human HOP92 cells after 48 hrs by coulter counting analysis; type: functional; settings: HOP-92, 48 h; method in brief: as §3
[16] = system: U-251; assay: Growth inhibition of human U251 cells after 48 hrs by coulter counting analysis; type: functional; settings: U-251, 48 h; method in brief: as §2
[17] = system: K562; assay: Growth inhibition of human K562 cells after 48 hrs by coulter counting analysis; type: functional; settings: K562, 48 h; method in brief: as §3
[18] = system: SW-620; assay: Growth inhibition of human SW620 cells after 48 hrs by coulter counting analysis; type: functional; settings: SW-620, 48 h; method in brief: as §1
[19] = Growth inhibition of human OVCAR4 cells after 48 hrs by coulter counting analysis; type: functional; settings: OVCAR-4, 48 h; method in brief: as §1
[20] = Growth inhibition of human UO31 cells after 48 hrs by coulter counting analysis; type: functional; settings: UO-31, 48 h; method in brief: as §2
[21] = Growth inhibition of human MOLT4 cells after 48 hrs by coulter counting analysis; type: functional; settings: MOLT-4, 48 h; method in brief: as §1
[22] = Growth inhibition of human UACC257 cells after 48 hrs by coulter counting analysis; type: functional; settings: UACC-257, 48 h; method in brief: as §2
[23] = system: SK-OV-3; assay: Growth inhibition of human SKOV3 cells after 48 hrs by coulter counting analysis; type: functional; settings: SK-OV-3, 48 h; method in brief: as §1
[24] = system: MCF7; assay: Growth inhibition of human MCF7 cells after 48 hrs by coulter counting analysis; type: functional; settings: MCF7, 48 h; method in brief: as §3
[25] = molecular target: Glycogen synthase kinase-3 beta (Homo sapiens) (UniProt P49841); assay: Inhibition of GSK-3beta (unknown origin) at 20 uM after 30 mins by scintillation counting analysis relative to control; method in brief: as §4
Sequence of Glycogen synthase kinase-3 beta (Homo sapiens) (P49841 whole entry, looked up): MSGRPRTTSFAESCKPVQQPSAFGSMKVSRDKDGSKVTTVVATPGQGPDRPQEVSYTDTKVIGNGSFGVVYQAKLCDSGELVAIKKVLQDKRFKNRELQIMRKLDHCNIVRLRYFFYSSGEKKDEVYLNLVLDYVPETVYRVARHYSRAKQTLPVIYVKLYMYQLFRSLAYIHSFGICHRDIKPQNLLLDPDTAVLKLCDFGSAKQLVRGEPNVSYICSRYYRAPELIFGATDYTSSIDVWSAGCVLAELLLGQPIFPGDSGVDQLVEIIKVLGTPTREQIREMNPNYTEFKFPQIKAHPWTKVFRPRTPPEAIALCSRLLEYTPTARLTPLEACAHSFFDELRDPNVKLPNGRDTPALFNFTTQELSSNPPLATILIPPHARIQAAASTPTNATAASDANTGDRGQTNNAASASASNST

[26] = system: ACHN; assay: Growth inhibition of human ACHN cells after 48 hrs by coulter counting analysis; type: functional; method in brief: as §3
[27] = system: A549; assay: Growth inhibition of human A549/ATCC cells after 48 hrs by coulter counting analysis; type: functional; settings: A549, 48 h; method in brief: as §3
[28] = system: M14; assay: Growth inhibition of human M14 cells after 48 hrs by coulter counting analysis; type: functional; settings: M14, 48 h; method in brief: as §3
[29] = system: KM12; assay: Growth inhibition of human KM12 cells after 48 hrs by coulter counting analysis; type: functional; settings: KM12, 48 h; method in brief: as §3
[30] = system: SNB-19; assay: Growth inhibition of human SNB19 cells after 48 hrs by coulter counting analysis; type: functional; settings: SNB-19, 48 h; method in brief: as §1
[31] = system: NCI-H522; assay: Growth inhibition of human NCI-H522 cells after 48 hrs by coulter counting analysis; type: functional; settings: NCI-H522, 48 h; method in brief: as §1
[32] = system: CAKI-1; assay: Growth inhibition of human CAKI-1 cells after 48 hrs by coulter counting analysis; type: functional; settings: CAKI-1, 48 h; method in brief: as §3
[33] = system: CCRF-CEM; assay: Growth inhibition of human CCRF-CEM cells after 48 hrs by coulter counting analysis; type: functional; method in brief: as §3
[34] = Growth inhibition of human UACC62 cells after 48 hrs by coulter counting analysis; type: functional; settings: UACC-62, 48 h; method in brief: as §2
[35] = Growth inhibition of human OVCAR8 cells after 48 hrs by coulter counting analysis; type: functional; settings: OVCAR-8, 48 h; method in brief: as §1
[36] = Growth inhibition of human RXF393 cells after 48 hrs by coulter counting analysis; type: functional; settings: RXF 393, 48 h; method in brief: as §1
[37] = system: RPMI-8226; assay: Growth inhibition of human RPMI8226 cells after 48 hrs by coulter counting analysis; type: functional; settings: RPMI-8226, 48 h; method in brief: as §1
[38] = Growth inhibition of human OVCAR3 cells after 48 hrs by coulter counting analysis; type: functional; settings: OVCAR-3, 48 h; method in brief: as §1
[39] = system: COLO 205; assay: Growth inhibition of human COLO205 cells after 48 hrs by coulter counting analysis; type: functional; settings: COLO 205, 48 h; method in brief: as §3

Structure (SMILES)	GI50 [1] [µM]	GI50 [2] [nM]	GI50 [3] [µM]	GI50 [4] [nM]	GI50 [5] [µM]	GI50 [6] [nM]	GI50 [7] [nM]	GI50 [8] [nM]	GI50 [9] [µM]	inhibition [10] [%]	GI50 [11] [µM]	GI50 [12] [µM]	GI50 [13] [nM]	GI50 [14] [nM]	GI50 [15] [nM]	GI50 [16] [nM]	GI50 [17] [µM]	GI50 [18] [nM]	GI50 [19] [nM]	GI50 [20] [nM]	further results
C=CCc1c(O)c(C(=O)/C=C/c2ccc(Cl)cc2)c(OC)c2ccoc12	3.29	1520	3.62	2320	3.97	3000	2060	2010	3.25	3	7.23	2.74	2770	3200	1690	2300	3.25	2560	2770	2880	GI50 [21]: 2610 nM; GI50 [22]: 2390 nM; GI50 [23]: 5.96 µM; GI50 [24]: 2510 nM; inhibition [25]: 80%; GI50 [26]: 2.31 µM; GI50 [27]: 4.7 µM; GI50 [28]: 5.08 µM; GI50 [29]: 3.72 µM; GI50 [30]: 2850 nM; GI50 [31]: 1880 nM; GI50 [32]: 2610 nM; GI50 [33]: 3.33 µM; GI50 [34]: 2880 nM; GI50 [35]: 3.04 µM; GI50 [36]: 1720 nM; GI50 [37]: 3040 nM; GI50 [38]: 1970 nM; GI50 [39]: 4.44 µM
C=CCc1c(O)c(C(=O)/C=C/c2ccccc2)c(OC)c2ccoc12	4.11	1480	4.96	2490	3.04	2630	2780	1390	2.8	0	6.13	5.8	1740	2790	1330	2360	2.87	3320	2890	2890	GI50 [21]: 2170 nM; GI50 [22]: 2560 nM; GI50 [23]: 8.08 µM; GI50 [24]: 2730 nM; inhibition [25]: 38%; GI50 [26]: 3.79 µM; GI50 [27]: 4.41 µM; GI50 [28]: 5.36 µM; GI50 [29]: 4.06 µM; GI50 [30]: 2850 nM; GI50 [31]: 2150 nM; GI50 [32]: 2800 nM; GI50 [33]: 2.75 µM; GI50 [34]: 2740 nM; GI50 [35]: 3.13 µM; GI50 [36]: 1850 nM; GI50 [37]: 1880 nM; GI50 [38]: 2460 nM; GI50 [39]: 5.96 µM
